The conditions of data set [1]: ref Lamba et al. [2021]; Kondo et al. [2022]; Järvinen et al. [2023]; cited from earlier work.
Data set [2] can be described thus: ^68Ga-DOTA-PSMA organ biodistribution by γ-counter, PC-3 xenograft mice. In kind it is in vivo. The conditions noted are these: mouse, tumor, iv, 3.7 MBq, total radioactivity. In outline:
(§1)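 Male six-week-old SPF nude mice: normal (n = 15), 22Rv1 xenograft (n = 12) or PC-3 xenograft (n = 12), with three animals per time point. Each received 3.7 MBq i.v. via the tail vein. Tracer was labelled with ⁶⁸Ga (generator eluted with 0.1 mol/l HCl) in sodium acetate, pH 3–4, at 95 °C for 15 min. Mice were killed by cervical dislocation; organs were excised, weighed and γ-counted for %ID/g. Mean ± SD.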

Data set [3] is described as follows: ^68Ga-DOTA-PSMA micro-PET/CT imaging of 22Rv1 xenograft mice. In kind it is in vivo, mouse. The conditions noted are these: mouse, tumor / non-tumor (muscle), iv, 3.7 MBq, total radioactivity. In outline:
(§2)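 Tracer was labelled with ⁶⁸Ga (generator eluted with 0.1 mol/l HCl) in sodium acetate buffer, pH 3–4, at 95 °C for 15 min. Male six-week-old nude mice bearing 22Rv1 xenografts received 3.7 MBq via the tail vein. Animal PET/CT imaging followed at multiple time points after injection to track tracer accumulation in tumour and surrounding organs.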

In another data set the test system is 22Rv1 Xenograft Mice. The data set is described as above. In kind it is in vivo, mouse. To be noted: PET/CT imaging, 22Rv1 tumor. In outline:
as §2

The nature of data set [4]: ^68Ga-DOTA-PSMA organ biodistribution by γ-counter, 22Rv1 xenograft mice. In kind it is in vivo. The conditions noted are these: mouse, tumor, iv, 3.7 MBq, total radioactivity. In outline:
as §1

In data set [5] the test system is glioblastoma cancer cell nuclei. To be noted: glioblastoma patients; ref Ho et al. [2022]; cited from earlier work.

`N[C@@H](Cc1ccc(B(O)O)cc1)C(=O)O` [BPA, Boronophenylalanine]: in data set [1], the water solubility result was “poor water solubility”.

In the case of `O=C(O)CC[C@H](NC(=O)N[C@@H](CCCCNC(=O)[C@H](Cc1ccc2ccccc2c1)NC(=O)CCCCCNC(=O)CN1CCN(CC(=O)O)CCN(CC(=O)O)CCN(CC(=O)O)CC1)C(=O)O)C(=O)O` [^68Ga-DOTA-PSMA, metal not drawn], the tissue uptake – broadly, the percentage of the injected dose found per gram of tissue – at 2 h in data set [2] turned out to be 6.23 ± 0.79 %ID/g; in data set [4], 27.1 ± 2.55 %ID/g. Moreover, the tissue to tissue ratio at 2 h in data set [3] came to 6.95 ± 0.6. Besides, in the data set with 22Rv1 Xenograft Mice, the “time of peak radiotracer uptake post-injection” value came out at 2 h.

On to `O=C([O-])CN(CCN(CC(=O)[O-])CC(=O)O)CCN(CC(=O)[O-])CC(=O)O.[Gd+3]` [^157Gd-DTPA], for which, in data set [5], the “cancer cell nuclei found to contain the agent” value is recorded as 6.1%.

Regarding “Sodium mercaptoundecahydro-closo-dodecaborate [BSH]”, the water solubility result in data set [1] is “more water-soluble”.

(Values after article PMC11861226 (Journal of Cancer Research and Clinical Oncology, 2025).)
